Calls of active or inactive are those of the source. The rule behind the calls is not given here.
Assays:
[1] = system: Human immunodeficiency virus 1; experiment: Antiviral activity against HIV1 in human MT4 cells assessed as prevention of virus-induced cytopathogenicity; format: functional, organism-based
Summary of the method: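 MT-4 cells, 1 × 10⁴ per well, with serial compound dilutions from a 100 mM DMSO stock. Infected with HIV-1 at 100 CCID50. Four-day incubation at 37 °C, then viable cells measured by MTT. Read-out is inhibition of virus-induced cytopathogenicity, assessed at non-cytotoxic concentrations.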

IGROV-1 = experiment: Growth inhibition of human IGROV1 cells after 48 hrs by sulforhodamine B assay; format: functional; settings: IGROV-1, 48 h
Summary of the method: (§1)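 NCI screen panel. Five 10-fold concentrations from 10^-4 to 10^-8 M. Exposure for the last 48 h of a 72 h incubation. Growth estimated by sulforhodamine B protein assay. GI50 is the concentration giving 50% growth inhibition. Where that level was not reached or was exceeded, the value is given as above or below the highest or lowest concentration tested.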

U-251 = experiment: Growth inhibition of human U251 cells after 48 hrs by sulforhodamine B assay; format: functional; settings: U-251, 48 h
Summary of the method: (§2)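 NCI in vitro panel screen. Compounds tested at five 10-fold dilutions, 10^-4 to 10^-8 M. Cells in 96-well plates were exposed for the last 48 h of a 72 h incubation. Viability/growth was read by sulforhodamine B protein assay. GI50 is the concentration giving 50% growth inhibition. Values beyond the tested range are reported as greater or less than the maximum or minimum concentration.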

M14 = experiment: Growth inhibition of human M14 cells after 48 hrs by sulforhodamine B assay; format: functional; settings: M14, 48 h; summary of the method: as §1
TK-10 = experiment: Growth inhibition of human TK10 cells after 48 hrs by sulforhodamine B assay; format: functional; settings: TK-10, 48 h; summary of the method: as §2
COLO 205 = experiment: Growth inhibition of human COLO205 cells after 48 hrs by sulforhodamine B assay; format: functional; settings: COLO 205, 48 h; summary of the method: as §1
A549 = experiment: Growth inhibition of human A549 cells after 48 hrs by sulforhodamine B assay; format: functional; settings: A549, 48 h; summary of the method: as §1
NCI-H23 = experiment: Growth inhibition of human NCI-H23 cells after 48 hrs by sulforhodamine B assay; format: functional; settings: NCI-H23, 48 h; summary of the method: as §1
SK-MEL-28 = experiment: Growth inhibition of human SK-MEL-28 cells after 48 hrs by sulforhodamine B assay; format: functional; settings: SK-MEL-28, 48 h; summary of the method: as §1
CAKI-1 = experiment: Growth inhibition of human Caki1 cells after 48 hrs by sulforhodamine B assay; format: functional; settings: CAKI-1, 48 h; summary of the method: as §1
SK-MEL-5 = experiment: Growth inhibition of human SK-MEL-5 cells after 48 hrs by sulforhodamine B assay; format: functional; settings: SK-MEL-5, 48 h; summary of the method: as §1
UACC-62 = experiment: Growth inhibition of human UACC62 cells after 48 hrs by sulforhodamine B assay; format: functional; settings: UACC-62, 48 h; summary of the method: as §2
SN12C = experiment: Growth inhibition of human SN12C cells after 48 hrs by sulforhodamine B assay; format: functional; summary of the method: as §2
OVCAR-3 = experiment: Growth inhibition of human OVCAR-3 cells after 48 hrs by sulforhodamine B assay; format: functional; settings: OVCAR-3, 48 h; summary of the method: as §1
SW-620 = experiment: Growth inhibition of human SW620 cells after 48 hrs by sulforhodamine B assay; format: functional; settings: SW-620, 48 h; summary of the method: as §2
K562 = experiment: Growth inhibition of human K562 cells after 48 hrs by sulforhodamine B assay; format: functional; settings: K562, 48 h; summary of the method: as §1
HOP-92 = experiment: Growth inhibition of human HOP92 cells after 48 hrs by sulforhodamine B assay; format: functional; settings: HOP-92, 48 h; summary of the method: as §1
SK-OV-3 = experiment: Growth inhibition of human SKOV3 cells after 48 hrs by sulforhodamine B assay; format: functional; settings: SK-OV-3, 48 h; summary of the method: as §1
SF-268 = experiment: Growth inhibition of human SF268 cells after 48 hrs by sulforhodamine B assay; format: functional; settings: SF-268, 48 h; summary of the method: as §1
HL-60(TB) = experiment: Growth inhibition of human HL-60(TB) cells after 48 hrs by sulforhodamine B assay; format: functional; settings: HL-60, 48 h
Summary of the method: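 NCI 60-cell-line screen protocol: cells exposed to compound at five 10-fold dilutions from 10^-4 to 10^-8 M for the last 48 h of a 72 h incubation. Sulforhodamine B protein assay estimated viability/growth. GI50 (50% growth inhibition) derived; where not reached or exceeded, reported as greater or less than the highest or lowest concentration tested.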

NCI-H522 = experiment: Growth inhibition of human NCI-H522 cells after 48 hrs by sulforhodamine B assay; format: functional; settings: NCI-H522, 48 h; summary of the method: as §1
UO-31 = experiment: Growth inhibition of human UO31 cells after 48 hrs by sulforhodamine B assay; format: functional; settings: UO-31, 48 h; summary of the method: as §2
SK-MEL-2 = experiment: Growth inhibition of human SK-MEL-2 cells after 48 hrs by sulforhodamine B assay; format: functional; settings: SK-MEL-2, 48 h; summary of the method: as §1
Malme-3M = experiment: Growth inhibition of human MALME-3M cells after 48 hrs by sulforhodamine B assay; format: functional; summary of the method: as §1
NCI/ADR-RES = experiment: Growth inhibition of human NCI/ADR-RES cells after 48 hrs by sulforhodamine B assay; format: functional; summary of the method: as §1
SF-295 = experiment: Growth inhibition of human SF295 cells after 48 hrs by sulforhodamine B assay; format: functional; settings: SF-295, 48 h; summary of the method: as §1
HCT-116 = experiment: Growth inhibition of human HCT116 cells after 48 hrs by sulforhodamine B assay; format: functional; settings: HCT-116, 48 h; summary of the method: as §1
[2] = Growth inhibition of human […] cells after 48 hrs by sulforhodamine B assay; format: functional; summary of the method: as §1
SNB-19 = experiment: Growth inhibition of human SNB19 cells after 48 hrs by sulforhodamine B assay; format: functional; settings: SNB-19, 48 h; summary of the method: as §2
NCI-H322M = experiment: Growth inhibition of human NCI-H322M cells after 48 hrs by sulforhodamine B assay; format: functional; summary of the method: as §1
KM12 = experiment: Growth inhibition of human KM12 cells after 48 hrs by sulforhodamine B assay; format: functional; settings: KM12, 48 h; summary of the method: as §1
EKVX = experiment: Growth inhibition of human EKVX cells after 48 hrs by sulforhodamine B assay; format: functional; summary of the method: as §1
T47D = experiment: Growth inhibition of human T47D cells after 48 hrs by sulforhodamine B assay; format: functional; summary of the method: as §2
HCT-15 = experiment: Growth inhibition of human HCT15 cells after 48 hrs by sulforhodamine B assay; format: functional; settings: HCT-15, 48 h; summary of the method: as §1
MDA-MB-435 = experiment: Growth inhibition of human MDA-MB-435 cells after 48 hrs by sulforhodamine B assay; format: functional; settings: MDA-MB-435, 48 h; summary of the method: as §1
OVCAR-4 = experiment: Growth inhibition of human OVCAR4 cells after 48 hrs by sulforhodamine B assay; format: functional; settings: OVCAR-4, 48 h; summary of the method: as §1
786-0 = experiment: Growth inhibition of human 786-0 cells after 48 hrs by sulforhodamine B assay; format: functional; settings: 786-0, 48 h; summary of the method: as §1
UACC-257 = experiment: Growth inhibition of human UACC257 cells after 48 hrs by sulforhodamine B assay; format: functional; settings: UACC-257, 48 h; summary of the method: as §2
MDA-MB-231 = experiment: Growth inhibition of human MDA-MB-231 cells after 48 hrs by sulforhodamine B assay; format: functional; settings: MDA-MB-231, 48 h; summary of the method: as §1
NCI-H460 = experiment: Growth inhibition of human NCI-H460 cells after 48 hrs by sulforhodamine B assay; format: functional; settings: NCI-H460, 48 h; summary of the method: as §1
OVCAR-8 = experiment: Growth inhibition of human OVCAR8 cells after 48 hrs by sulforhodamine B assay; format: functional; settings: OVCAR-8, 48 h; summary of the method: as §1
LOX IMVI = experiment: Growth inhibition of human LOXIMVI cells after 48 hrs by sulforhodamine B assay; format: functional; summary of the method: as §1
MOLT-4 = experiment: Growth inhibition of human MOLT4 cells after 48 hrs by sulforhodamine B assay; format: functional; settings: MOLT-4, 48 h; summary of the method: as §1
HOP-62 = experiment: Growth inhibition of human HOP62 cells after 48 hrs by sulforhodamine B assay; format: functional; settings: HOP-62, 48 h; summary of the method: as §1
MT4 = experiment: Antiproliferative activity against human MT4 cells assessed as reduction of growth by MTT assay; format: functional, cell-based
Summary of the method: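 MT-4 lymphoblastoid T cells (ATCC) in RPMI 1640 with 10% FCS, penicillin/streptomycin, checked for mycoplasma. 1 × 10⁴ mock-infected cells per well with serial dilutions from a 100 mM DMSO stock. Incubated 4 days at 37 °C, viable cells counted by MTT. IC50 versus untreated controls by linear regression. Mean of three separate experiments.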

ACHN = experiment: Growth inhibition of human ACHN cells after 48 hrs by sulforhodamine B assay; format: functional; summary of the method: as §1
DU-145 = experiment: Growth inhibition of human DU145 cells after 48 hrs by sulforhodamine B assay; format: functional; settings: DU-145, 48 h; summary of the method: as §1
HT-29 = experiment: Growth inhibition of human HT-29 cells after 48 hrs by sulforhodamine B assay; format: functional; settings: HT-29, 48 h; summary of the method: as §1
MCF7 = experiment: Growth inhibition of human MCF7 cells after 48 hrs by sulforhodamine B assay; format: functional; settings: MCF7, 48 h; summary of the method: as §1
SR = experiment: Growth inhibition of human SR cells after 48 hrs by sulforhodamine B assay; format: functional; summary of the method: as §2
BT-549 = experiment: Growth inhibition of human BT549 cells after 48 hrs by sulforhodamine B assay; format: functional; settings: BT-549, 48 h; summary of the method: as §1
PC-3 = experiment: Growth inhibition of human PC3 cells after 48 hrs by sulforhodamine B assay; format: functional; settings: PC-3, 48 h; summary of the method: as §1
RXF 393 = experiment: Growth inhibition of human RXF393 cells after 48 hrs by sulforhodamine B assay; format: functional; settings: RXF 393, 48 h; summary of the method: as §1

O=C(C(=CN1CCNC1=S)C(=O)c1ccccc1)c1ccccc1
Activity [1]: inactive

CC(=O)C(=CN1CCNC1=S)C(C)=O
Activity [1]: inactive

N#C/C(=C\N1CCN(C(=O)c2ccco2)C1=S)C(N)=O
GI50 (IGROV-1): 24 µM | GI50 (U-251): 11.5 µM | GI50 (M14): 16.5 µM | GI50 (TK-10): 12.1 µM | GI50 (COLO 205): 24.9 µM | GI50 (A549): 34.5 µM | GI50 (NCI-H23): 21.4 µM | GI50 (SK-MEL-28): 15.8 µM | GI50 (CAKI-1): 11.8 µM | GI50 (SK-MEL-5): 16.5 µM | GI50 (UACC-62): 14 µM | GI50 (SN12C): 12 µM | GI50 (OVCAR-3): 19 µM | GI50 (SW-620): 22.1 µM | GI50 (K562): 9.1 µM | GI50 (HOP-92): 25.5 µM | GI50 (SK-OV-3): 42.6 µM | GI50 (SF-268): 11.7 µM | GI50 (HL-60(TB)): 22 µM | GI50 (NCI-H522): 18.7 µM | GI50 (UO-31): 23.5 µM | GI50 (SK-MEL-2): 24.4 µM | GI50 (Malme-3M): 12.5 µM | GI50 (NCI/ADR-RES): 25.4 µM | GI50 (SF-295): 32.1 µM | GI50 (HCT-116): 21.2 µM | GI50 [2]: 12.4 µM | GI50 (SNB-19): 36.4 µM | GI50 (NCI-H322M): 17.6 µM | GI50 (KM12): 7.5 µM | GI50 (EKVX): 0.3 µM | GI50 (T47D): 9.3 µM | GI50 (HCT-15): 3.8 µM | GI50 (MDA-MB-435): 14.6 µM | GI50 (OVCAR-4): 18.5 µM | GI50 (786-0): 18 µM | GI50 (UACC-257): 23.3 µM | GI50 (MDA-MB-231): 13.1 µM | GI50 (NCI-H460): 4 µM | GI50 (OVCAR-8): 43.6 µM | GI50 (LOX IMVI): 2.5 µM | GI50 (MOLT-4): 39.8 µM | GI50 (HOP-62): 25.6 µM | IC50 (MT4): 4 µM | GI50 (ACHN): 11 µM | GI50 (DU-145): 29.8 µM | GI50 (HT-29): 24.1 µM | GI50 (MCF7): 1.7 µM | GI50 (SR): 3 µM | GI50 (BT-549): 22.5 µM | GI50 (PC-3): 35.6 µM | GI50 (RXF 393): 19.2 µM

From ChEMBL document CHEMBL1138555, “N-acylated and N,N'-diacylated imidazolidine-2-thione derivatives and N,N'-diacylated tetrahydropyrimidine-2(1H)-thione analogues: synthesis and antiproliferative activity” (Eur J Med Chem, 2009)
